The results in this text go back to publication PMC7103123 (Toxicology and Applied Pharmacology, 2017).

The subject of one data set is Na^+/K^+-ATPase. Kind of data set: Na^+/K^+-ATPase protein level in ST cells. It is filed as cell-based, swine. Particulars: Fig. 4D-a.
Data set [1] concerns TGEV. Kind of data set: Effect of Na^+/K^+-ATPase activators on TGEV activity in ST cells. It is filed as cell-based, porcine transmissible gastroenteritis virus. Particulars: Fig. 4D-b.
Data set [2] relates to TGEV. Kind of data set: Anti-TGEV IC50 of cardenolides alone or combined with aldosterone or Db cAMP. The note with it: Fig. 4D-c. It is filed as cell-based, porcine transmissible gastroenteritis virus.
The nature of data set [3]: Cytotoxicity assay in TGEV infected ST cells. It is filed as cell-based, swine. The note with it: swine. Summed up: (§1)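 Cytotoxicity is measured in TGEV-infected ST cells in parallel with the immunofluorescence replication assay, with compound pretreatment for 1 h. CC50 is read at 6 h.p.i. Means ± S.D. come from 3–5 independent experiments, each in duplicate.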
Data set [4] deals with caspase-3 activation in TGEV infected ST cells. Nature of the data set: Western blot for TGEV induced caspase-3 activation in ST cells. It is filed as cell-based, swine. Particulars: 1 μM, 18 h.p.i. The procedure, abridged: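 TGEV-infected swine testicular (ST) cells were treated with test compound at the indicated concentrations and harvested at 18 h post-infection. Lysates were analysed by western blot with antibodies against caspase-3 to detect its activation, plus TGEV N protein and β-actin as the loading control. A reference anti-TGEV compound served as the positive control.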
Background: A western blot detects proteins with antibodies after separation by electrophoresis.

Another data set concerns TGEV N protein. Kind of data set: Western analysis for TGEV N protein expression in infected ST cells. It is filed as cell-based, porcine transmissible gastroenteritis virus. Summed up: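 Western blot for TGEV N protein in infected ST cells. In the titer-linked set, compound is added 1 h before TGEV (0.01 MOI), with 22 h incubation at 37 °C. Adherent cells are harvested for blotting while supernatants go to titration. Three or more independent experiments.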

The subject of data set [5] is TGEV. Nature of the data set: Cytopathic effect assay in TGEV infected ST cells. It is filed as cell-based, porcine transmissible gastroenteritis virus. Particulars: 1 μM, TGEV 3.5 MOI, 18 h.p.i. The procedure, abridged:
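ST cells are pretreated with test compound for 1 h, then TGEV-infected at MOI 3.5, with mock-infected controls. At 18 h.p.i., cytopathic effect (rounding, enlargement, syncytia, detachment) is scored and viability is measured by MTS. Survival is compared with vehicle-treated infected cells by Student t-test. Three independent experiments.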
(In general: Protection from cytopathic effect is a common read-out in antiviral testing.)

Another data set deals with ST cells. Nature of the data set: Cytotoxicity assay in TGEV infected ST cells. It is filed as cell-based, swine. The note with it: read-out: ST CC50; cytotoxicity in TGEV infected ST cells at 6 h.p.i. The procedure, abridged:
as §1

`C[C@]12CCC(=O)C=C1CC[C@@H]1[C@@H]2[C@@H](O)C[C@]2(C=O)[C@@H](C(=O)CO)CC[C@@H]12` [Aldosterone, aldosterone]: the “Na^+/K^+-ATPase protein level in ST cells” value in the data set with Na^+/K^+-ATPase is listed as “moderately augmented”. Besides, the “infectivity of TGEV” value in the data set with TGEV [1] was “increased the infectivity”. Further, in the data set with TGEV [2], the “effect on anti-TGEV activity of cardenolides” value is recorded as “able to antagonize”.

For `CCCC(=O)Nc1ncnc2c1ncn2[C@@H]1O[C@@H]2COP(=O)([O-])O[C@H]2[C@H]1OC(=O)CCC.[Na+]` [Db cAMP, N6,2′-O-Dibutyryladenosine 3′,5′-cyclic monophosphate sodium salt], the “Na^+/K^+-ATPase protein level in ST cells” value in the data set on Na^+/K^+-ATPase is “moderately augmented”. In addition, the “infectivity of TGEV” value in the data set on TGEV [1] is “increased the infectivity”. In addition, the “effect on anti-TGEV activity of cardenolides” value in the data set on TGEV [2] is given as “able to antagonize”.

For orientation: CC50 means the concentration at which the toxic effect on the cells reaches its halfway point. Take `C[C@]12CC[C@H](O)C[C@H]1CC[C@@H]1[C@@H]2CC[C@]2(C)[C@@H](C3=CC(=O)OC3)CC[C@]12O` [Digitoxigenin, digitoxigenin]: in data set [3], the CC50 at 6 h post infection is above 10 µM. Regarding `C[C@H]1O[C@@H](O[C@H]2[C@@H](O)C[C@H](O[C@H]3[C@@H](O)C[C@H](O[C@H]4CC[C@@]5(C)[C@H](CC[C@@H]6[C@@H]5CC[C@]5(C)[C@@H](C7=CC(=O)OC7)CC[C@]65O)C4)O[C@@H]3C)O[C@@H]2C)C[C@H](O)[C@@H]1O` [Digitoxin, digitoxin], the “protection against caspase-3 activation” value in data set [4] is “strong protection”. Also, the CC50 at 6 h post infection in data set [3] was above 10 µM.

On to `C[C@H]1O[C@@H](O[C@H]2[C@@H](O)C[C@H](O[C@H]3[C@@H](O)C[C@H](O[C@H]4CC[C@@]5(C)[C@H](CC[C@@H]6[C@@H]5C[C@@H](O)[C@]5(C)[C@@H](C7=CC(=O)OC7)CC[C@]65O)C4)O[C@@H]3C)O[C@@H]2C)C[C@H](O)[C@@H]1O` [Digoxin, digoxin], for which the CC50 at 6 h post infection in data set [3] is above 10 µM.

As for `CO[C@H]1C[C@H](O[C@H]2CC[C@@]3(C)[C@H](CC[C@@H]4[C@@H]3CC[C@]3(C)[C@@H](C5=CC(=O)OC5)[C@@H](OC(C)=O)C[C@]43O)C2)O[C@@H](C)[C@@H]1O` [Oleandrin, oleandrin], in data set [4], the “protection against caspase-3 activation” value is “strong protection”. In addition, the “N protein expression in TGEV infected ST cells” value in the data set with TGEV N protein (TGEV 0.01 MOI, 22 h.p.i. (Fig. 3B)) was “dose dependant manner”. For the same compound, the “N protein expression by western analyses in TGEV infected ST cells” value with TGEV N protein (various doses (Fig. 1D)) is given as “dose dependent manner of decreases”. In data set [3], the CC50 at 6 h post infection is above 10 µM. On to `C[C@@H]1O[C@@H](O[C@H]2C[C@@H](O)[C@]3(CO)[C@H]4[C@H](O)C[C@]5(C)[C@@H](C6=CC(=O)OC6)CC[C@]5(O)[C@@H]4CC[C@]3(O)C2)[C@H](O)[C@H](O)[C@H]1O` [Ouabain, ouabain], for which the “protection against caspase-3 activation” value in data set [4] is listed as “strong protection”. Further, the half-maximal cytotoxic concentration (CC50) at 6 h post infection in data set [3] is above 10 µM. For the compound `COc1cc2c3c(c4cc(OC)c(OC)cc4c2cc1OC)CN1CCC[C@@H]1C3` [Tylophorine], the “protection against cytopathic effect” value in the data set on TGEV [5] is given as “displayed protection”. Besides, the CC50 at 6 h post infection in data set [3] is above 10 µM.

With Reevesioside B, the 50% cytotoxic concentration (CC50) with ST cells was above 50 µM. For the compound Reevesioside C, in the data set with ST cells, the CC50 is above 50 µM. Consider Reevesioside D, for which, in the data set with ST cells, the cytotoxic concentration (CC50) is above 50 µM.

Consider Reevesioside E, for which the 50% cytotoxic concentration (CC50) in the data set with ST cells is above 50 µM.

For the compound Reevesioside F, the “protection against caspase-3 activation” value in data set [4] is “strong protection”. The CC50 in the data set on ST cells was above 10 µM. Regarding Reevesioside H /epi-Reevesioside H, in the data set with ST cells, the half-maximal cytotoxic concentration (CC50) is above 50 µM. As for Reevesioside I /epi-Reevesioside I, the CC50 in the data set with ST cells is above 50 µM.
